# Assays:
# [1] = melting temperature; fluorescence melt of hairpins on a sequencing array, two-state fit, raised by 9.35 °C to match UV melts; conditions: sodium 0.088 M
# Summary of the method: (§1)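 Two-state fits, bootstrapped, provided melting temperature and folding enthalpy from Cy3 fluorescence normalised to pre-quench Cy3 and to control constructs. Library hairpins with annealed Cy3 and quencher oligos were imaged on a sequenced MiSeq flow cell in 50 mM Na-HEPES pH 8.0, 25 mM NaCl, at 2.5 °C intervals up to 60 °C. Four replicates were combined with inverse-variance weighting. A 9.35 °C upward shift was applied to fitted temperatures to match UV melts.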
# [2] = folding enthalpy; higher = less favourable; fluorescence melt of hairpins on a sequencing array, two-state fit; conditions: sodium 0.088 M
# Summary of the method: as §1
Sequence,Tm [1],folding enthalpy [2]
GACTGCCGAAAGGCTGTC (((.(((....))).))),63.2 °C,-30.9 kcal/mol
GAGTCAGCGAAAGCTCTC (((..(((....)))))),30.1 °C,-11.8 kcal/mol
GTTGCCGAAAGGCGAAC ((((((....))).))),50.3 °C,-13.8 kcal/mol
GGATGCGAAAGCATTTCC ((((((....)))..))),38.8 °C,-11.1 kcal/mol
GCGATCCTTCGC ((((....)))),53.7 °C,-24.6 kcal/mol
TGCTGGAAACAGCA (((((....))))),53.1 °C,-19.4 kcal/mol
GGGTACGAAAGTAATCCC ((((((....)))..))),39 °C,-20.7 kcal/mol
GAGTGTGGAAACATACTC ((((.((....)).)))),45.9 °C,-31.9 kcal/mol
GATCATAGGGATGATC ((((((....)))))),47.3 °C,-34.1 kcal/mol
GGCAAACGAAAGTTGGCC (((.(((....))).))),60.2 °C,-43.9 kcal/mol
GTAGTGACGAAAGTCTAC (((..(((....)))))),29.7 °C,-15.9 kcal/mol
GGTGTACGAAAGTAAACC (((.(((....))).))),48.6 °C,-24.9 kcal/mol
GCTCGGCGAAAGCGGCGC ((.(.((....)).).)),54 °C,-15.8 kcal/mol
GCCAGGCGAAAGCCGCGC ((..(((....)))..)),58.4 °C,-18 kcal/mol
CGCTCGGAAACGATGGCG ((((((....)))..))),45.7 °C,-31.2 kcal/mol
GTGGCTGGAAACAGCTAC ((.((((....)))).)),53.9 °C,-29.3 kcal/mol
GTACTCGAAAGAGCTTAC ((((((....)))..))),27.6 °C,-11.4 kcal/mol
GGAAGCGAAAGCTTGTCC ((((((....)))..))),35.8 °C,-10.3 kcal/mol
GATACGGAAACGTATC ((((((....)))))),54 °C,-43.6 kcal/mol
GGTAAGGGAAACCTTATC (.(((((....))))).),38.1 °C,-25.6 kcal/mol
GTACATGGAAACATGTGC (.(((((....))))).),48.6 °C,-22.7 kcal/mol
GATCTTTTGCAAGATC ((((((....)))))),42.8 °C,-34.8 kcal/mol
GATCATGTAGATGATC ((((((....)))))),51 °C,-38.9 kcal/mol
GATCCATTATTGGATC ((((((....)))))),52.7 °C,-37.1 kcal/mol

Sequence,Tm [1],folding enthalpy [2]
GATCTATCATTAGATC ((((((....)))))),42.1 °C,-28.2 kcal/mol
GAGCACGGAAACATGCTC (((((.(....).))))),45.4 °C,-35 kcal/mol
GGTGATGGAAACATTACC (((.(((....))).))),45.2 °C,-30.2 kcal/mol
GATCCCTTCGGGATC ((((((...)))))),65.3 °C,-41.1 kcal/mol
GGTGGGCGAAAGCCACC (((.(((....)))))),66.1 °C,-21.3 kcal/mol
GATCAAGTCATTGATC ((((((....)))))),52.3 °C,-41.8 kcal/mol
GTCATAGGAAACTGTGAC ((((.((....)).)))),46.4 °C,-32.1 kcal/mol
GCGGCCGGAAACGGCCAC (.(((((....))))).),53 °C,-9.59 kcal/mol
GCTTAGCGAAAGCTTAGC (((.(((....))).))),51.9 °C,-43.1 kcal/mol
GGATTGCGAAAGCATCC (((.(((....)))))),50.8 °C,-20.8 kcal/mol
GCGGACACCCGC ((((....)))),53.5 °C,-20.9 kcal/mol
GTGAATCGAAAGATCCAC (((.(((....))).))),43.4 °C,-27.7 kcal/mol
GGCCAAGGAAACTTGACC ((.((((....)))).)),43.1 °C,-30.3 kcal/mol
GATCTTTTCAAAGATC ((((((....)))))),48.7 °C,-43.6 kcal/mol
GTCTGACGAAAGTCCGAC (((.(((....))).))),49 °C,-28.5 kcal/mol
GTGTAGGGAAACCTACAC (((((((....))))))),61.5 °C,-41.1 kcal/mol
GCAAGGCGAAAGCCAGGC ((..(((....)))..)),52.2 °C,-18.8 kcal/mol
GCGATGGCGAAAGCCCGC (((..(((....)))))),56.5 °C,-18.4 kcal/mol
GTATCCCGAAAGGGCTAC (((.(((....))).))),41.3 °C,-22.5 kcal/mol
GAGAACGCGAAAGCGCTC (((..(((....)))))),39 °C,-12.2 kcal/mol
GATCAGTAGCCTGATC ((((((....)))))),49.6 °C,-31.4 kcal/mol
GTCGAGGGAAACTTCGAC (((((.(....).))))),49.6 °C,-42.6 kcal/mol
GCTTGTCGAAAGACAGC (((.(((....)))))),52.9 °C,-19.9 kcal/mol
GGGTATGGAAACATGTCC ((..(((....)))..)),34 °C,-15.6 kcal/mol

Sequence,Tm [1],folding enthalpy [2]
GATCAGACGCCTGATC ((((((....)))))),50 °C,-40.1 kcal/mol
GCCAATGCGAAAGCAGGC (((..(((....)))))),53 °C,-21.7 kcal/mol
GCTAATCGAAAGATAAGC (((.(((....))).))),42.8 °C,-26.2 kcal/mol
GCGATTGTTCGC ((((....)))),51.6 °C,-24.5 kcal/mol
GTTCCTCGAAAGAGTAAC (((.(((....))).))),34.1 °C,-27.6 kcal/mol
GATCGTCCTGACGATC ((((((....)))))),59.4 °C,-46.3 kcal/mol
GGCTACGAAAGTAAGCC ((((((....))).))),58.4 °C,-36.3 kcal/mol
GATCACGGAAACATGATC (((((.(....).))))),35.4 °C,-26 kcal/mol
GGAGATGGAAACATCTCC (((((((....))))))),65 °C,-38 kcal/mol
GTTAGGGGAAACCCCAAC (((.(((....))).))),37.4 °C,-19 kcal/mol
GGATTCGGAAACGGATCC ((((.((....)).)))),53 °C,-39.2 kcal/mol
GAAGACCGAAAGGTTTC (((.(((....)))))),37 °C,-13.9 kcal/mol
GTGCTCGGAAACAAGCAC (((((.(....).))))),46.2 °C,-31.9 kcal/mol
GATCGAGTATTCGATC ((((((....)))))),59.2 °C,-40 kcal/mol
CGGTCGGAAACGAGGCCG ((((((....)))..))),41.5 °C,-23.7 kcal/mol
GTCGGAGGAAACTCCAAC ((.((((....)))).)),35.5 °C,-22.7 kcal/mol
GATTTGCGAAAGCAATC (((.(((....)))))),40.3 °C,-12.6 kcal/mol
GACAGTCCGAAAGGAGTC (((..(((....)))))),30.3 °C,-17 kcal/mol
GTGTGAGGAAACTTACAC ((((.((....)).)))),43.9 °C,-37.6 kcal/mol
GCCAGTGGAAACACCGGC (((.(((....))).))),49.6 °C,-37.1 kcal/mol
CTTACGAAAGTAAG (((((....))))),49.2 °C,-19.3 kcal/mol
GCTGGCGAAAGCCCGAGC ((((((....)))..))),45.4 °C,-14.3 kcal/mol
GTTGCTGGAAACAACAAC ((((.((....)).)))),38.8 °C,-29.2 kcal/mol
GTGACCGAAAGGTTACAC ((((((....)))..))),49.8 °C,-16.6 kcal/mol

Sequence,Tm [1],folding enthalpy [2]
GGGGTAGGAAACTACCTC (.(((((....))))).),48 °C,-20 kcal/mol
GAATTCGGAAACGAGTTC (((.(((....))).))),43.9 °C,-32.5 kcal/mol
GCGACGCATCGC ((((....)))),49.8 °C,-16 kcal/mol
GGTCGCGAAAGCGGAACC ((((((....)))..))),47.8 °C,-15.3 kcal/mol
GATCTCTGTTGAGATC ((((((....)))))),54.3 °C,-41 kcal/mol
GATCGGAGACCGATC ((((((...)))))),56.7 °C,-30.9 kcal/mol
GAATACGAAAGTAGTTC ((((((....))).))),26.8 °C,-10.9 kcal/mol
GGATGTCGAAAGACTTCC (((.(((....))).))),51.5 °C,-39.6 kcal/mol
AATGTGAAAACATT (((((....))))),37.8 °C,-15 kcal/mol
GCACTGCGAAAGCCGGGC ((.(.((....)).).)),57.1 °C,-22.7 kcal/mol
GTTATCGAAAGATAAC ((((((....)))))),53.1 °C,-42.8 kcal/mol
GAGAACGAAAGTTCTC ((((((....)))))),62.4 °C,-36 kcal/mol
GATCAAGCATTTGATC ((((((....)))))),51 °C,-32.7 kcal/mol
GCAGTTCCGAAAGGATGC (((..(((....)))))),36.7 °C,-17.8 kcal/mol
GTGTATCCGAAAGGACAC (((..(((....)))))),42.2 °C,-21.6 kcal/mol
GCAGAGCGAAAGCTTCGC ((..(((....)))..)),44.8 °C,-17.2 kcal/mol
GATCGAGGGGTCGATC ((((((....)))))),45.6 °C,-4.35 kcal/mol
GATCGAGTACTCGATC ((((((....)))))),58.8 °C,-43.4 kcal/mol
GTGAAGCGAAAGCTACAC (((.(((....))).))),55.7 °C,-30.1 kcal/mol
GAAAGACGAAAGTCCTTC (((.(((....))).))),32.8 °C,-15.6 kcal/mol
TTGGAGAAATCCAA (((((....))))),35.5 °C,-11.1 kcal/mol

# — the array DNA melting data of Ke et al. (doi:10.1101/2024.01.08.574731)
